Calls of active or inactive are those of the source. No cut-off for these calls is given here.
What was measured:
[1] = Inhibition of chymotrypsin-like activity of human 20s proteasome beta5 subunit in human erythrocyte assessed as hydrolysis of Ac-WLA-AMC fluorogenic substrate
[2] = (§1) Inhibition of TNF-alpha-induced NF-kappaB activation in human HEK293 cells after 3 hrs by luciferase reporter gene assay; format: cell-based; details: HEK293, 3 h
Procedure, shortened: (§2)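 NF-κB-luciferase reporter in HEK293 cells (10,000 per well). Cells were pre-incubated with compound for 1 h, then stimulated with 10 ng/ml TNF-α for 3 h with compound still present. IC50 and percentage inhibition were reported as means of at least three independent experiments.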

[3] = tested on: HEK293; assay: as §1; format: cell-based; parameters: concentration or dose not given beside the values; details: dose or concentration not given here; procedure, shortened: as §2
[4] = Cytotoxicity against human Calu6 cells assessed as cellular ATP level after 72 hrs by luminescence-based ATPlite assay; format: cell-based, Calu-6; details: read-out: LC50
Procedure, shortened: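 Calu6 cells, 2000 per well, incubated with compound for 72 h. Viability read as cellular ATP by luminescence (ATPlite). Values are means of at least three independent experiments.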

[5] = Inhibition of chymotrypsin-like activity of human 20s proteasome beta-1 subunit in human erythrocyte assessed as hydrolysis of Ac-WLA-AMC fluorogenic substrate
[6] = Inhibition of chymotrypsin-like activity of human 20s proteasome beta2 subunit in human erythrocyte assessed as hydrolysis of Ac-WLA-AMC fluorogenic substrate
[7] = biological target: Cathepsin B (Homo sapiens) (UniProt P07858); assay: Inhibition of human cathepsin B at 100uM
[8] = biological target: Procathepsin L (Homo sapiens) (UniProt P07711); assay: Inhibition of human cathepsin L at 100uM
[9] = biological target: T1, Coagulation factor XII (Homo sapiens) (UniProt P00748); assay: Inhibition of human coagulation factor beta 12a at 100 uM
T1 sequence (whole entry): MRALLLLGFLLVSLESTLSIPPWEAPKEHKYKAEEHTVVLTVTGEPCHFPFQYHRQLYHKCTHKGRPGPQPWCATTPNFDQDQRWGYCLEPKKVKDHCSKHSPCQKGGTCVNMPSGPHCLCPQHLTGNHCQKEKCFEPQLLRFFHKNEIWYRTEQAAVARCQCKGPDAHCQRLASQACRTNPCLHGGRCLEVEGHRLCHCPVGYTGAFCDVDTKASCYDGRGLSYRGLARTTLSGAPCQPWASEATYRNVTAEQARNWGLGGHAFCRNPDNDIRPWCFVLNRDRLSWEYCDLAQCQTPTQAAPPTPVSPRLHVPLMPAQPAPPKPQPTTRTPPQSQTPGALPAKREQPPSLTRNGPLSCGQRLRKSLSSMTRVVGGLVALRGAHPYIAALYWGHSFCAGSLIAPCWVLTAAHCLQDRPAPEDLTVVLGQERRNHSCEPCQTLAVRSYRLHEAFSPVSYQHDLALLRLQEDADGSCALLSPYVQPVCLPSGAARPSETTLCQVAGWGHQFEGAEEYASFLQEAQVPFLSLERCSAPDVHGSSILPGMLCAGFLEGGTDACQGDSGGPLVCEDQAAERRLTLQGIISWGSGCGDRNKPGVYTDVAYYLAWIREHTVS

[10] = organism: Homo sapiens; assay: Inhibition of human chymotrypsin at 100 uM
[11] = organism: Homo sapiens; assay: Inhibition of human elastase at 100 uM
[12] = biological target: Plasminogen (Homo sapiens) (UniProt P00747); assay: Inhibition of human plasmin at 100 uM
[13] = biological target: Prothrombin (Homo sapiens) (UniProt P00734); assay: Inhibition of human thrombin at 100 uM
[14] = biological target: Tissue-type plasminogen activator (Homo sapiens) (UniProt P00750); assay: Inhibition of tissue plasminogen activator at 100 uM
[15] = biological target: Trypsin (Homo sapiens) (UniProt P07477+P07478+P35030); assay: Inhibition of human trypsin at 100 uM; format: protein assay
[16] = biological target: T2, Calpain-1 catalytic subunit (Homo sapiens) (UniProt P07384); assay: Inhibition of human calpain 1 at 100 uM
T2 sequence (whole entry): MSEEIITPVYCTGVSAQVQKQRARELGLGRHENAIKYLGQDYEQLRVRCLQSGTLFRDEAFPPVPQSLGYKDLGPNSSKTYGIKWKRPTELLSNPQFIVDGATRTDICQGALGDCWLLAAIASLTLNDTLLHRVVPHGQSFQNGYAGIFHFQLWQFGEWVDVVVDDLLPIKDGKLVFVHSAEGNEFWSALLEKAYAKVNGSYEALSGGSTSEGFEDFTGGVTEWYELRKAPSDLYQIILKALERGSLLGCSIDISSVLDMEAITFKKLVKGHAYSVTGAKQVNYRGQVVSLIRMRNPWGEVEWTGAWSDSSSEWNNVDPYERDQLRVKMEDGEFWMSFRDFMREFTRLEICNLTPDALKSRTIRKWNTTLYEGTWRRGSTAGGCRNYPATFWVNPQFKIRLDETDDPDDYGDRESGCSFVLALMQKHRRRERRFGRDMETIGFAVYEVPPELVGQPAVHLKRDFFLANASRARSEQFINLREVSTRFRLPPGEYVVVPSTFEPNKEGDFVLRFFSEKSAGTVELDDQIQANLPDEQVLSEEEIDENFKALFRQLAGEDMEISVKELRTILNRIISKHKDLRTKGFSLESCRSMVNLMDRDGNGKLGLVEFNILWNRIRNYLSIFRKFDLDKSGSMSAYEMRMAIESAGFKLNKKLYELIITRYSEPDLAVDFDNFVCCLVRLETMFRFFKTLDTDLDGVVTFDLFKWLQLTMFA

Sequence of Tissue-type plasminogen activator (Homo sapiens) (P00750 36-562 limits assumed): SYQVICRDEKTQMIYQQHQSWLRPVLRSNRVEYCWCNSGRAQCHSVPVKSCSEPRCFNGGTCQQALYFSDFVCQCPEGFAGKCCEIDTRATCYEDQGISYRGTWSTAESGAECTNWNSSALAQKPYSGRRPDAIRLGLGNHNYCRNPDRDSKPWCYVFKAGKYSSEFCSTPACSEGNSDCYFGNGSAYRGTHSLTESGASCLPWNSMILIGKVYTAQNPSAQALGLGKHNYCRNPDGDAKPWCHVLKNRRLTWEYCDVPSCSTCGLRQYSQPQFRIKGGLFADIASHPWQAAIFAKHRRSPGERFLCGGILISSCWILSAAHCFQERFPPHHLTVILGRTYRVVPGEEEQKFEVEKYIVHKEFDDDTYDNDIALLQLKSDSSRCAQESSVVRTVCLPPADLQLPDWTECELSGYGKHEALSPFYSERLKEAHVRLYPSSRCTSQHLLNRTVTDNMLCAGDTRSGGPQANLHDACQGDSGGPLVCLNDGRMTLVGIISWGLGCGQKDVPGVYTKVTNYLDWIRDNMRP
Sequence of Procathepsin L (Homo sapiens) (P07711 114-333 limits assumed): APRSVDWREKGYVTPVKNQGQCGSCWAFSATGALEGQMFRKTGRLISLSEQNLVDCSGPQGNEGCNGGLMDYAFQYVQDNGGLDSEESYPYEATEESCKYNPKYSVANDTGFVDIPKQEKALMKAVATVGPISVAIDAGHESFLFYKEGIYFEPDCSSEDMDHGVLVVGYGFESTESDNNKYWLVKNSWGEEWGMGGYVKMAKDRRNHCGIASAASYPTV
Sequence of Plasminogen (Homo sapiens) (P00747 97-580 limits assumed): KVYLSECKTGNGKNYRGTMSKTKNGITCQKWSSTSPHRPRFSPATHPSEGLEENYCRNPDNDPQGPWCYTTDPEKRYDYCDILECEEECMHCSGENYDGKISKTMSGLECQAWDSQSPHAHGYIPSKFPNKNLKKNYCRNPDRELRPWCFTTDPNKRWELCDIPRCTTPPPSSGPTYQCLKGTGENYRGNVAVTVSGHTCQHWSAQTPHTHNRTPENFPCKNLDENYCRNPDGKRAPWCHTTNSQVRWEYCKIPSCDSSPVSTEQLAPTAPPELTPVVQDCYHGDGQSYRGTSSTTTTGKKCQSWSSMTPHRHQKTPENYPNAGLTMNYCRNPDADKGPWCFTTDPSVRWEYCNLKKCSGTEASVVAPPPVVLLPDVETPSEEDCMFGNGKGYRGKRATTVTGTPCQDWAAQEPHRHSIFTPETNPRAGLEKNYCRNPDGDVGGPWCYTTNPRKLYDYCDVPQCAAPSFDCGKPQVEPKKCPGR
Sequence of Plasminogen (Homo sapiens) (P00747 581-810 limits assumed): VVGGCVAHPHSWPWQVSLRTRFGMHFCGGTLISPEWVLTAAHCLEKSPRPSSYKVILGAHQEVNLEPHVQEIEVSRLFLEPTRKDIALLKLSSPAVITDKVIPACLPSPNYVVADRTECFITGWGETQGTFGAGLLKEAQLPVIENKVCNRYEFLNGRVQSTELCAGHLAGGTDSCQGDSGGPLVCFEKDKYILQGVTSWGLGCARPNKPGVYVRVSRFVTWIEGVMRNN

| SMILES | IC50 [1] | IC50 [2] | inhibition [3] | CC50 at 72 h [4] | IC50 [5] | IC50 [6] | inhibition [7] | inhibition [8] | inhibition [9] | inhibition [10] | inhibition [11] | inhibition [12] | inhibition [13] | inhibition [14] | inhibition [15] | inhibition [16] |
| --- | --- | --- | --- | --- | --- | --- | --- | --- | --- | --- | --- | --- | --- | --- | --- | --- |
| Cc1ccc(CNC(=O)[C@H](CCc2ccccc2)NC(=O)[C@@H](NC(=O)C(C)(C)Oc2ccccc2Cl)[C@@H](C)O)cc1 | 75 nM | 690 nM | 97% | 1500 nM | > 20000 nM | > 20000 nM | Active | Active | Active | Active | Active | Active | Active | Active | Active | Active |
| Cc1ccc(CNC(=O)[C@H](CCc2ccccc2)NC(=O)[C@@H](NC(=O)CCc2ccccc2C)[C@@H](C)O)cc1 | 120 nM | 690 nM | 80% | 2300 nM | > 20000 nM | > 20000 nM | Active | Active | Active | Active | Active | Active | Active | Active | Active | Active |
| C[C@@H](O)[C@H](NC(=O)c1ccc(OCc2ccccc2)cc1)C(=O)N[C@@H](CCc1ccccc1)C(=O)NCc1ccccc1Cl | 13 nM | 29 nM | 87% | 290 nM | > 20000 nM | > 20000 nM | Active | Active | Active | Active | Active | Active | Active | Active | Active | Active |
| C=CCNC(=O)[C@H](CCc1ccccc1)NC(=O)[C@@H](NC(=O)c1ccc(OCc2ccccc2)cc1)[C@@H](C)O | 100 nM | 880 nM | 99% | 2800 nM | > 20000 nM | > 20000 nM | Active | Active | Active | Active | Active | Active | Active | Active | Active | Active |
| COc1ccc2c(c1)CC(C(=O)N[C@H](C(=O)N[C@@H](CCc1ccccc1)C(=O)NCc1ccc(C)cc1)[C@@H](C)O)CC2 (stereo partly specified) | 20 nM | 95 nM | 89% | 2300 nM | > 20000 nM | > 20000 nM | Active | Active | Active | Active | Active | Active | Active | Active | Active | Active |
| C[C@@H](O)[C@H](NC(=O)c1ccc(OCc2ccccc2)cc1)C(=O)N[C@@H](CCc1ccccc1)C(=O)NCc1cccc(Cl)c1 | 210 nM | 15000 nM | 44% | > 25000 nM | > 20000 nM | > 20000 nM | Active | Active | Active | Active | Active | Active | Active | Active | Active | Active |
| C[C@@H](O)[C@H](NC(=O)c1ccc(OCc2ccccc2)cc1)C(=O)N[C@@H](CCc1ccccc1)C(=O)N(C)Cc1ccccc1 | 9100 nM | 4400 nM | 86% | 6600 nM | > 20000 nM | > 20000 nM | Active | Active | Active | Active | Active | Active | Active | Active | Active | Active |
| Cc1ccc(CNC(=O)[C@H](CCc2ccccc2)NC(=O)[C@H](CCc2ccccc2)NC(=O)Cc2cccc(Oc3ccccc3)c2)cc1 | 1100 nM | > 50000 nM | 28% | > 25000 nM | > 20000 nM | > 20000 nM | Active | Active | Active | Active | Active | Active | Active | Active | Active | Active |
| COC[C@H](NC(=O)Cc1cccc(Oc2ccccc2)c1)C(=O)N[C@@H](CCc1ccccc1)C(=O)NCc1ccc(C)cc1 | 550 nM | 6100 nM | 40% | > 25000 nM | > 20000 nM | > 20000 nM | Active | Active | Active | Active | Active | Active | Active | Active | Active | Active |
| Cc1ccc(CNC(=O)[C@H](CCc2ccccc2)NC(=O)[C@@H](NC(=O)c2ccc(OCc3ccccc3)cc2)[C@@H](C)O)cc1 | 20 nM | 120 nM | 81% | 380 nM | > 20000 nM | > 20000 nM | Active | Active | Active | Active | Active | Active | Active | Active | Active | Active |
| Cc1ccc(CNC(=O)[C@H](CCc2ccccc2)NC(=O)[C@@H](NC(=O)Cc2cccc(Oc3ccccc3)c2)[C@@H](C)O)cc1 | 450 nM | 24000 nM | 30% | 15000 nM | > 20000 nM | > 20000 nM | Active | Active | Active | Active | Active | Active | Active | Active | Active | Active |
